Bioassay records deposited in PubChem BioAssay by several laboratories.
Shown are actives, neighbours in structure and some others; about 2% of the full set was active somewhere.
Xi reactivation: X-chromosome reactivation activator; XiGFP mouse fibroblasts, % GFP-positive cells imaging, 3 d; cells co-treated with 5-aza-dC sensitizer; scaled so ellipticine positive control = 100%; activation, % at 7.58 µM; 360,000 tested, 0.055% active; AID 743238;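 active = mean normalized replicate activation at least 10% and every replicate at or above 10%; inconclusive = only one of the two criteria met; inactive = mean below 10% and not all replicates reach 10%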;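 note: 0% = median of on-plate neutral control wells and 100% = ellipticine 6 µM median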
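Assay system: SV40-immortalized XiGFP fibroblast cells, line 68-5-11; buffer or medium: DMEM plus 5-aza-dC sensitizer; compound: one concentration, pinned; timing: compounds 3 days, fix/stain 15 min at room temperature; benchmarks: positive control ellipticine, 6 µM final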
TROY signal inh: inhibitors of TROY-dependent NF-kB signaling; Q293 LMP1-TROYcd NF-kB luciferase reporter, 4 h; inhibition, % at 10 µM; 360,000 tested, 0.98% active;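 active = compounds whose plate-normalised and pattern-corrected inhibition of the luciferase reporter signal at the single screening dose is 50% or more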
CaV13 ICDI inh: Primary screen for inhibitors of IQ motif and Ca2+-dependent inactivation inhibitor domain binding in CACNA1D, Förster resonance energy transfer in living cells, … | AID 743397 | inhibition, % at 12.3 µM | HEK cells, CFP/YFP FRET ICDI-IQ, plate reader, 10 min; percent FRET-ratio fall versus neutral wells | 340,000 tested, 0.098% active;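 active = mean replicate inhibition of at least 30% and at least 1% of replicates passing that level; inconclusive = only one of the two criteria is met; inactive = neither criterion is met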;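 note: 0% = median of the neutral control wells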
TWEAK-Fn14 inh: blocks TWEAK-Fn14 interaction in a reporter cell assay; TWEAK-stimulated Fn14 reporter cells, luciferase luminescence, 8 h; inhibition, % at 10 µM; 360,000 tested, 2% active; in the data active = inhibition above about 50%
LGR2 antag: blocks bursicon-induced cAMP signaling via Drosophila LGR2 | 380,000 tested, 0.35% active | AID 720647 | inhibition, % at 9.99 µM | HEK293 LGR2, CRE-luciferase, bursicon-stimulated, 4 h;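 active = drop in luminescence signal, shown as inhibition above about 50% in the replicate tests, limit read from the data, passing the limit was not always enough; inconclusive = probably only some replicates passing the limit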;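 note: agonist challenge used bursicon conditioned medium at about half maximal strength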
The depositor's hits bear a star; u = inconclusive; x = no result given.

SMILES	Xi reactivation	TROY signal inh	CaV13 ICDI inh	TWEAK-Fn14 inh	LGR2 antag
COc1ccc(/C=C/C(=O)c2ccc(C)c([N+](=O)[O-])c2)cc1O	0	15	-3	10	-15
COc1ccc(Nc2cccc3ccccc23)cc1	0	82*	-5	104*	-30
CC1CCN(C(=O)COC(=O)c2ccccc2NCCO)CC1	0	-14	-4	1	-2
C[C@@H]1CN([C@@H](C)CO)C(=O)c2cc(NC(=O)Nc3cccc4ccccc34)ccc2O[C@@H](C)CCCCO[C@@H]1CN(C)S(=O)(=O)c1ccc(F)cc1	0	x	x	x	12
CSc1ccc(Cn2c(C)c(C(=O)NCc3ccc(C(C)C)cc3)sc2=O)cc1	0	20	11	17	12
COCCn1c(N)c(C(=O)NCC2CCCO2)c2nc3ccccc3nc21 (configuration not stated)	x	6	-4	43	x
Cc1ccc(S(=O)(=O)Nc2ccc3c(c2)C(=O)N([C@@H](C)CO)C[C@H](C)[C@@H](CN(C)C(=O)c2ccccc2)OCCCC[C@H](C)O3)cc1	0	x	x	x	-9
COc1ccc(C(=O)N/N=C/c2ccc3cccc(OCc4ccccc4)c3n2)cc1	x	42	-4	50	x
CCCSc1nc(N2CCOCC2)c2c(c1C#N)CCCC2	x	5	-5	9	x
CCOC(=O)c1nnn(-c2nc(N3CCCC3)nc(N3CCCC3)n2)c1-c1ccccc1	x	4	-6	38	x
COC(=O)C1C=CC(OC2OC(COC(C)=O)C(OC(C)=O)C(OC(C)=O)C2OC(C)=O)n2c(=O)n(-c3ccccc3)c(=O)n21 (configuration not stated)	1	-8	-7	55*	u
O=[N+]([O-])c1ccc(C=CC=Cc2ccccc2)cc1	0	-42	-3	-29	-78
CCN1/C(=C/c2ccc3cc(C)ccc3[n+]2CC)Sc2ccccc21	448*	65*	-65	72*	27
COc1cc(NS(C)(=O)=O)c(OC)cc1NC(=O)c1ccccc1	x	-14	10	57*	x
Cc1cc(C)cc(Nc2ncc3c(n2)CCCC3=O)c1	x	16	x	71*	37
O=C(OCc1nc2scc(-c3ccccc3)c2c(=O)[nH]1)c1cc([N+](=O)[O-])ccc1Cl	0	33	-3	63*	11
O=C(O)C1CCCCC1C(=O)N1CC=C(c2ccccc2)CC1 (configuration not stated)	x	68*	-5	80*	30
CCCC(=O)NC(NC(=S)Nc1c(C)n(C)n(-c2ccccc2)c1=O)C(Cl)(Cl)Cl (configuration not stated)	x	x	-5	82*	x
COc1cc(-n2c(N)c(C(=O)NCc3ccco3)c3nc4ccccc4nc32)cc(OC)c1OC	0	-17	-5	-3	-4
Cc1ccc2nc(-c3ccc(NC(=S)NC4CC(C)(C)NC(C)(C)C4)cc3)sc2c1	0	-5	-8	27	62*
O=C(CCN1C(=O)/C(=C/c2ccccc2Cl)SC1=S)Nc1cccnc1	0	57*	-14	-8	-1
C[C@H](CO)N1C[C@H](C)[C@@H](CN(C)Cc2ccc(C(=O)O)cc2)OCCCC[C@H](C)Oc2ccc(NS(=O)(=O)c3cccs3)cc2C1=O	0	x	x	x	4
c1ccc(-c2csc3ncnc(NCCCN4CCOCC4)c23)cc1	x	26	x	20	x
O=C(O)c1ccc(-n2cc(-c3cc4ccccc4oc3=O)[nH]c2=S)cc1	-1	72*	-4	73*	-30
CC(C)Cc1cc(C(=O)Nc2cccc(O)c2)no1	x	22	-15	65*	41
CC(C)(C)OC(=O)NCC(=O)Oc1cc2oc(=O)cc(-c3ccccc3)c2cc1Cl	0	48	-5	80*	16
CCOc1ccc(-c2nc(-c3cccnc3)no2)cc1	x	0	x	67*	x
OC(COc1ccccc1)CN1CCCCC1 (configuration not stated)	0	-9	-5	0	12
